Source: ChEMBL document CHEMBL1133607, “Nonpeptide analogues of dynorphin A(1-8): design, synthesis, and pharmacological evaluation of kappa-selective agonists” (J Med Chem, 2000)
Residues, ends and D or L forms follow the SMILES beside them. *: point of attachment. X1 = CC1C2Cc3ccc(O)cc3[C@]1(C)CCN2CC1C[C@]1(C(=O)*)c1ccccc1

Key:
[1] = target: Opioid receptors; mu & kappa (UniProt P41145+P35372); assay: Ratio of affinity towards mu and kappa opioid receptors; format: protein assay
[2] = target: Kappa-type opioid receptor (Cavia porcellus, UniProt P41144); assay: Displacement of [3H]-U-69,593 from Opioid receptor kappa 1 in guinea pig cerebellar.
Kappa-type opioid receptor, sequence (P41144 whole entry): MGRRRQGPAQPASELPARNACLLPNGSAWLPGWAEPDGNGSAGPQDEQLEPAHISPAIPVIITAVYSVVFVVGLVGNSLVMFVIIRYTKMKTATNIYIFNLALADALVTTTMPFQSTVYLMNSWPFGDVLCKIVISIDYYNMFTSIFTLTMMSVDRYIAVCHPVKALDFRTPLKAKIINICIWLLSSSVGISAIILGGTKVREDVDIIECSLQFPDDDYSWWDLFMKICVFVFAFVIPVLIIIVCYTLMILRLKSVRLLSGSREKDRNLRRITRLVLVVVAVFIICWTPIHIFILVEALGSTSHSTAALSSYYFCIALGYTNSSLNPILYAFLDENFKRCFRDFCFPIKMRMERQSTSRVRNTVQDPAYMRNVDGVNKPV

Mu-type opioid receptor = Mu-type opioid receptor (Rattus norvegicus, UniProt P33535); assay: Displacement of [3H]diprenorphine from opioid receptor mu 1 on crude membrane fractions obtained from whole rat brain (minus cerebellum); format: tissue-based
Mu-type opioid receptor, sequence (P33535 whole entry): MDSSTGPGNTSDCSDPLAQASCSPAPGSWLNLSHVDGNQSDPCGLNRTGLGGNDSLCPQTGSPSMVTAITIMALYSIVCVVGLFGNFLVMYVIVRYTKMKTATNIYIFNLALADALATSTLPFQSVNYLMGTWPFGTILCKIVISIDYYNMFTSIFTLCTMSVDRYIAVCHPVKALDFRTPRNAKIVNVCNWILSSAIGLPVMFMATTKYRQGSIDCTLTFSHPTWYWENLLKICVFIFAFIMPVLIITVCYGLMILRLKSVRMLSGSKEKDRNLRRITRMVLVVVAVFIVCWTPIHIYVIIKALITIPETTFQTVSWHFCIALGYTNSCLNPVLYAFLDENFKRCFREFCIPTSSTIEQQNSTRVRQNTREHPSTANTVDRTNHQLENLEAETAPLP
Method in brief: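 Rat whole-brain (minus cerebellum) crude membranes, 1 mg protein/tube, in 50 mM Tris-HCl pH 7.4 with aprotinin, leupeptin and bacitracin. […] U50,488 and DADLE (300 nM each) saturate κ and δ sites; 1 µM DAMGO defines nonspecific binding. Compounds tested at 10^-11 to 10^-5 M. Ki values are the mean of three experiments in duplicate.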

[3] = target: Delta-type opioid receptor (Rattus norvegicus, UniProt P33533); assay: Displacement of [3H]diprenorphine opioid receptor delta 1 on crude membrane fractions obtained from the whole rat brain (minus cerebellum); format: tissue-based
Delta-type opioid receptor, sequence (P33533 whole entry): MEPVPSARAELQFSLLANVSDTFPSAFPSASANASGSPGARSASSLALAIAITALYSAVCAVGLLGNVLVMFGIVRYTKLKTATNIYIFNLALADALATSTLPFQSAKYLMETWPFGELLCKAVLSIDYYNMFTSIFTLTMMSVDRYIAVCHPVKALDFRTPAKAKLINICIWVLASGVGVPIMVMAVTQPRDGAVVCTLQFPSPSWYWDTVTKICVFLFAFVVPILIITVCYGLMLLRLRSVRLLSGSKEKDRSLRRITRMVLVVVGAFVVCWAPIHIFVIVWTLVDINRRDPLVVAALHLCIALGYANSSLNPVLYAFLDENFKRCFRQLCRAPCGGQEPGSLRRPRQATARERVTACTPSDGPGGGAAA
Method in brief: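 Rat whole-brain (minus cerebellum) crude membranes, 1 mg protein/tube, in 50 mM Tris-HCl pH 7.4 with aprotinin, leupeptin and bacitracin. […] U50,488 and DAMGO (300 nM each) saturate κ and µ sites; 1 µM DPDPE defines nonspecific binding. Compounds tested at 10^-11 to 10^-5 M. Ki values are the mean of three experiments in duplicate.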

Cavia porcellus = species on record: Cavia porcellus; assay: Ratio of affinity towards delta to kappa opioid receptor

Opioid receptors; mu & kappa, sequence (P35372 whole entry, looked up): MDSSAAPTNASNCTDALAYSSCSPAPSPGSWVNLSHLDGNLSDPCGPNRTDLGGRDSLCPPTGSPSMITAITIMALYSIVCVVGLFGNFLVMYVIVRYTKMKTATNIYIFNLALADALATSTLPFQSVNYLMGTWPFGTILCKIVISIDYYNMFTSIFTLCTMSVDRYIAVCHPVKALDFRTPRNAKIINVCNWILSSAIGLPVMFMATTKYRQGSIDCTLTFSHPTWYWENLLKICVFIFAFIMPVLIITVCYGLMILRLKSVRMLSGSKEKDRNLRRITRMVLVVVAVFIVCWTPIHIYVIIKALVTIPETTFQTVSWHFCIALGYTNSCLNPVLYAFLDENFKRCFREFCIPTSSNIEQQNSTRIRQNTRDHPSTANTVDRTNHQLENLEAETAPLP
Opioid receptors; mu & kappa, sequence (P41145 whole entry, looked up): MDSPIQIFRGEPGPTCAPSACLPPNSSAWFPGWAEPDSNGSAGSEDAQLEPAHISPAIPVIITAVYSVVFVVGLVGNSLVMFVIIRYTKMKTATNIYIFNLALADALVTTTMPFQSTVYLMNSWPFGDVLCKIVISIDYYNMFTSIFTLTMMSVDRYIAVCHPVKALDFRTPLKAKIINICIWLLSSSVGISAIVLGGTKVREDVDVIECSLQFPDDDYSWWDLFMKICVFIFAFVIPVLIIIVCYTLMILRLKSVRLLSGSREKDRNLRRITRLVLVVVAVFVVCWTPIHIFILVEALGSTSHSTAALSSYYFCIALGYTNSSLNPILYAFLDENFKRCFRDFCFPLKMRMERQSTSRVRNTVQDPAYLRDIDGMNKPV

Structure (SMILES) | Selectivity ratio [1] | Ki [2] [nM] | Ki (Mu-type opioid receptor) [µM] | Ki [3] [µM] | Selectivity ratio (Cavia porcellus)
CCC(=N)NCCCCNC(=O)C(CC(C)C)NC(=O)[C@]1(c2ccccc2)CC1CN1CC[C@@]2(C)c3cc(O)ccc3CC1C2C (stereo not given in full) | 11.5 | 192 | 2.2 | – | –
CC(C)CC(NC(=O)CNC(=O)[C@]1(c2ccccc2)CC1CN1CC[C@@]2(C)c3cc(O)ccc3CC1C2C)C(=O)NCCCCN (stereo not given in full) | 49.1 | 270 | 13.2 | 10.5 | 38.7
CCCCC(=N)NCCCNC(=O)C(CC(C)C)NC(=O)CNC(=O)[C@]1(c2ccccc2)CC1CN1CC[C@@]2(C)c3cc(O)ccc3CC1C2C (stereo not given in full) | 192 | 18 | 3.46 | 4.95 | 275
CC(C)CC(NC(=O)CNC(=O)[C@]1(c2ccccc2)CC1CN1CC[C@@]2(C)c3cc(O)ccc3CC1C2C)C(=O)NCCCN=C(N)N (stereo not given in full) | 128 | – | – | – | 51.4
CCC(=N)NCCCCCCNC(=O)C(CC(C)C)NC(=O)CNC(=O)[C@]1(c2ccccc2)CC1CN1CC[C@@]2(C)c3cc(O)ccc3CC1C2C (stereo not given in full) | 89.8 | 46.9 | 4.21 | 5.06 | 108
CC[C@H](C)[C@H](NC(=O)[C@H](CCCN=C(N)N)NC(=O)[C@H](CCCN=C(N)N)NC(=O)CNC(=O)[C@]1(c2ccccc2)CC1CN1CC[C@@]2(C)c3cc(O)ccc3CC1C2C)C(=O)OC (stereo not given in full) (X1-GRRI-OMe) | 42.4 | – | – | – | –
CCC(=N)NCCCNC(=O)C(CC(C)C)NC(=O)CNC(=O)[C@]1(c2ccccc2)CC1CN1CC[C@@]2(C)c3cc(O)ccc3CC1C2C (stereo not given in full) | 42.5 | 256 | 10.9 | 10.4 | 40.5
CC(C)CC(NC(=O)CNC(=O)[C@]1(c2ccccc2)CC1CN1CC[C@@]2(C)c3cc(O)ccc3CC1C2C)C(=O)NCCCCCN (stereo not given in full) | 44.4 | 246 | 10.9 | 9.58 | 38.9
CC(C)CC(NC(=O)CNC(=O)[C@]1(c2ccccc2)CC1CN1CC[C@@]2(C)c3cc(O)ccc3CC1C2C)C(=O)NCCCCCNC(=N)N (stereo not given in full) | – | 47.5 | 3.85 | 3.48 | –
CCCCC(=N)NCCCCNC(=O)C(CC(C)C)NC(=O)[C@]1(c2ccccc2)CC1CN1CC[C@@]2(C)c3cc(O)ccc3CC1C2C (stereo not given in full) | 18.3 | 116 | 2.13 | – | –
CCC(=N)NCCCNC(=O)C(CC(C)C)NC(=O)[C@]1(c2ccccc2)CC1CN1CC[C@@]2(C)c3cc(O)ccc3CC1C2C (stereo not given in full) | 19.6 | 254 | 4.98 | – | –
CC(C)CC(NC(=O)CNC(=O)[C@]1(c2ccccc2)CC1CN1CC[C@@]2(C)c3cc(O)ccc3CC1C2C)C(=O)NCCCN (stereo not given in full) | 57 | 282 | 16.1 | 10.6 | 37.6
CC(C)CC(NC(=O)[C@]1(c2ccccc2)CC1CN1CC[C@@]2(C)c3cc(O)ccc3CC1C2C)C(=O)NCCCCCN (stereo not given in full) | 11.8 | 276 | 3.25 | – | –
CC(C)CC(NC(=O)CNC(=O)[C@]1(c2ccccc2)CC1CN1CC[C@@]2(C)c3cc(O)ccc3CC1C2C)C(=O)NCCCCN=C(N)N (stereo not given in full) | 91.7 | 67.2 | 6.16 | 3.5 | 52.1
CC(C)CC(NC(=O)[C@]1(c2ccccc2)CC1CN1CC[C@@]2(C)c3cc(O)ccc3CC1C2C)C(=O)NCCCCCCN=C(N)N (stereo not given in full) | 18.9 | 139 | 2.63 | 2.83 | 20.3
CC(C)CC(NC(=O)CNC(=O)[C@]1(c2ccccc2)CC1CN1CC[C@@]2(C)c3cc(O)ccc3CC1C2C)C(=O)NCCCCCCN=C(N)N (stereo not given in full) | 94.3 | – | – | – | 84.2
CCCCC(=N)NCCCCCCNC(=O)C(CC(C)C)NC(=O)[C@]1(c2ccccc2)CC1CN1CC[C@@]2(C)c3cc(O)ccc3CC1C2C (stereo not given in full) | 27.9 | 81 | 2.26 | 3.26 | 40.2
CC(C)CC(NC(=O)[C@]1(c2ccccc2)CC1CN1CC[C@@]2(C)c3cc(O)ccc3CC1C2C)C(=O)NCCCN=C(N)N (stereo not given in full) | 8.7 | 280 | 2.43 | – | –

Structure (SMILES) | Selectivity ratio [1] | Ki [2] [nM] | Ki (Mu-type opioid receptor) [µM] | Ki [3] [µM] | Selectivity ratio (Cavia porcellus)
CCC(=N)NCCCCNC(=O)C(CC(C)C)NC(=O)CNC(=O)[C@]1(c2ccccc2)CC1CN1CC[C@@]2(C)c3cc(O)ccc3CC1C2C (stereo not given in full) | 42.6 | 176 | 7.48 | 9.7 | 55.2
CCCC(=N)NCCCCNC(=O)C(CC(C)C)NC(=O)[C@]1(c2ccccc2)CC1CN1CC[C@@]2(C)c3cc(O)ccc3CC1C2C (stereo not given in full) | 11.2 | 203 | 2.28 | – | –
CCC(=N)NCCCCCCNC(=O)C(CC(C)C)NC(=O)[C@]1(c2ccccc2)CC1CN1CC[C@@]2(C)c3cc(O)ccc3CC1C2C (stereo not given in full) | 25.3 | 116 | 2.94 | 3.55 | 30.5
CC(C)CC(NC(=O)[C@]1(c2ccccc2)CC1CN1CC[C@@]2(C)c3cc(O)ccc3CC1C2C)C(=O)NCCCCN (stereo not given in full) | 8.9 | 382 | 3.4 | – | –
CC(C)CC(NC(=O)[C@]1(c2ccccc2)CC1CN1CC[C@@]2(C)c3cc(O)ccc3CC1C2C)C(=O)NCCCCCN=C(N)N (stereo not given in full) | 12.9 | – | – | – | –
CC(C)CC(NC(=O)[C@]1(c2ccccc2)CC1CN1CC[C@@]2(C)c3cc(O)ccc3CC1C2C)C(=O)NCCCCCNC(=N)N (stereo not given in full) | – | 216 | 2.79 | – | –
CCCC(=N)NCCCCCNC(=O)C(CC(C)C)NC(=O)[C@]1(c2ccccc2)CC1CN1CC[C@@]2(C)c3cc(O)ccc3CC1C2C (stereo not given in full) | 12.8 | 156 | 2 | – | –
CCC(=N)NCCCCCNC(=O)C(CC(C)C)NC(=O)[C@]1(c2ccccc2)CC1CN1CC[C@@]2(C)c3cc(O)ccc3CC1C2C (stereo not given in full) | 14.8 | 149 | 2.21 | – | –
CC(C)CC(NC(=O)CNC(=O)[C@]1(c2ccccc2)CC1CN1CC[C@@]2(C)c3cc(O)ccc3CC1C2C)C(=O)NCCCCCCNC(=N)N (stereo not given in full) | – | 35.5 | 3.35 | 2.99 | –
CC(C)CC(NC(=O)CNC(=O)[C@]1(c2ccccc2)CC1CN1CC[C@@]2(C)c3cc(O)ccc3CC1C2C)C(=O)NCCCCCN=C(N)N (stereo not given in full) | 81.1 | – | – | – | 73.1
CC[C@H](C)[C@H](NC(=O)[C@H](CCCNC(=N)N)NC(=O)[C@H](CCCNC(=N)N)NC(=O)CNC(=O)[C@]1(c2ccccc2)CC1CN1CC[C@@]2(C)c3cc(O)ccc3CC1C2C)C(=O)OC (stereo not given in full) (X1-GRRI-OMe) | – | 54.3 | 2.3 | > 25 | –
CC(C)CC(NC(=O)[C@]1(c2ccccc2)CC1CN1CC[C@@]2(C)c3cc(O)ccc3CC1C2C)C(=O)NCCCCN=C(N)N (stereo not given in full) | 11.8 | 250 | 2.95 | – | –
CC[C@H](C)[C@H](NC(=O)[C@H](CCCN=C(N)N)NC(=O)[C@H](CCCN=C(N)N)NC(=O)[C@]1(c2ccccc2)C[C@@H]1CN1CC[C@@]2(C)c3cc(O)ccc3CC1C2C)C(=O)OC (stereo not given in full) | 58.7 | 78.4 | 4.6 | > 25 | –
CC(C)CC(NC(=O)CNC(=O)[C@]1(c2ccccc2)CC1CN1CC[C@@]2(C)c3cc(O)ccc3CC1C2C)C(=O)NCCCNC(=N)N (stereo not given in full) | – | 72.5 | 9.24 | 3.72 | –
CCCC(=N)NCCCNC(=O)C(CC(C)C)NC(=O)[C@]1(c2ccccc2)CC1CN1CC[C@@]2(C)c3cc(O)ccc3CC1C2C (stereo not given in full) | 15 | 238 | 3.57 | – | –
CCCCC(=N)NCCCNC(=O)C(CC(C)C)NC(=O)[C@]1(c2ccccc2)CC1CN1CC[C@@]2(C)c3cc(O)ccc3CC1C2C (stereo not given in full) | 16 | 139 | 2.23 | – | –
CC(C)CC(NC(=O)[C@]1(c2ccccc2)CC1CN1CC[C@@]2(C)c3cc(O)ccc3CC1C2C)C(=O)NCCCN (stereo not given in full) | 11.5 | 367 | 4.22 | – | –
